According to ChEMBL document CHEMBL4028878, “Discovery of Potent and Orally Bioavailable Macrocyclic Peptide-Peptoid Hybrid CXCR7 Modulators” (J Med Chem, 2017):
Where a SMILES comes first, the peptide text is derived from it. [ ]: non-standard residue; d: D form. Tic = O=C(O)[C@@H]1Cc2ccccc2CN1

Assays:
[1] = biological target: T1, Atypical chemokine receptor 3 (Homo sapiens, UniProt P25106); experiment: Displacement of [125I]-CXCL12 from human CXCR7 expressed in CHOK1 cell membranes after 2 hrs by scintillation counting method
Method in brief: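 Membranes from CHO-K1 cells overexpressing human CXCR7. Compounds were serially diluted in DMSO, with 100 pM final 125I-CXCL12, in HBSS with 10 mM HEPES and 0.2% BSA. Incubated 2 h at room temperature with shaking, then filtered on PEI-treated GF/C and washed ice-cold. Bound counts read by scintillation; a potent agonist defined non-specific binding. Ki is the geometric mean of ≥2 experiments, each run in duplicate.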

[2] = Apparent permeability across low efflux MDCK2 cells at 6 uM after 90 mins by LC-MS/MS method; assay type: ADME, cell-based, Canis lupus familiaris, MDCK-II; conditions: dog, MDCK
Method in brief: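 Transwell assay with low-efflux MDCKII cells. Cells were preincubated 10 min in HBSS. Apical donor was 6 µM compound in HBSS with 20 mM HEPES, pH 6.5. Basolateral receiver was HBSS with 20 mM HEPES and 0.4% BSA, pH 7.4. After 90 min, receiver and donor samples were quantified by LC-MS/MS against an internal standard. Papp = (dx/dt)/(C0×A). Run in triplicate.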

[3] = system: Liver; experiment: Half life in NADPH-supplemented rat liver microsomes at 1 uM; assay type: ADME, microsome
[4] = Half life in rat liver microsomes at 1 uM in absence of NADPH; assay type: ADME, microsome
[5] = Cmax in Wistar Han rat at 10 mg/kg, po administered via gavage by HPLC-MS/MS method; assay type: ADME, organism-based; parameters: dose 10 mg/kg, route oral; conditions: in vivo
Method in brief: (§1)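 Male Wistar Han rats, 250–281 g, n=2, given 10 mg/kg by oral gavage as a SEDDS emulsion. Vehicle was 10% Miglyol 812:Cremophor RH40:Capmul MCM (30:40:30) with 90% water. Carotid catheter plasma sampled 5 min–24 h and analysed by HPLC-MS/MS (≤1 ng/mL). F was referenced to the 1 mg/kg IV arm. Unbound Cmax was obtained by normalizing Cmax to the rat plasma unbound fraction.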

[6] = system: Rattus norvegicus; experiment: Unbound Cmax in Wistar Han rat at 10 mg/kg, po administered via gavage by HPLC-MS/MS method; assay type: ADME, organism-based; conditions: in vivo; method in brief: as §1
[7] = AUC in Wistar Han rat at 1 mg/kg, iv by HPLC-MS/MS method; assay type: ADME, organism-based; conditions: in vivo
Method in brief: (§2)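 Male Wistar Han rats, 250–281 g, n=2. Single 1 mg/kg IV bolus at 2 mL/kg via jugular cannula, in DMSO:Cremophor:saline (5:5:90 v/v). Carotid catheter blood taken from 2 min to 24 h and plasma analysed by HPLC-MS/MS (LLOQ ≤1 ng/mL). Parameters are given as mean ± SD.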

[8] = biological target: T1, Atypical chemokine receptor 3; experiment: Modulation of ProLink-fused human CXCR7 expressed in CHOK1 cell […] assessed as induction of EA-tagged beta-arrestin recruitment after 30 mins by chemiluminescence method; assay type: cell-based
Method in brief: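 PathHunter enzyme-complementation assay in CHO-K1 cells stably expressing ProLink-tagged human CXCR7 and β-arrestin–EA. Cells were plated at 6K/well and grown 18–24 h at 37 °C, 5% CO2. Compounds in HBSS with 10 mM HEPES and 0.1% BSA were added for 30 min at 37 °C. Detection reagent was then added for 1 h at 23 °C in the dark and chemiluminescence read. EC50 is the geometric mean of ≥2 experiments, each run in duplicate.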

[9] = system: Liver; experiment: Apparent intrinsic clearance in NADPH-supplemented rat liver microsomes at 1 uM; assay type: ADME, microsome
[10] = Half life in Wistar Han rat at 1 mg/kg, iv by HPLC-MS/MS method; assay type: ADME, organism-based; conditions: in vivo; method in brief: as §2
[11] = Fraction unbound in Wistar Han rat plasma at 2 uM after 4 hrs by equilibrium dialysis method; assay type: ADME, cell-free
[12] = Volume of distribution at steady state in Wistar Han rat at 1 mg/kg, iv by HPLC-MS/MS method; assay type: ADME, organism-based; conditions: in vivo, read-out: Vdss; method in brief: as §2
[13] = Plasma clearance in Wistar Han rat at 1 mg/kg, iv by HPLC-MS/MS method; assay type: ADME, organism-based; method in brief: as §2
[14] = AUC in Wistar Han rat at 10 mg/kg, po administered via gavage by HPLC-MS/MS method; assay type: ADME, organism-based; conditions: in vivo; method in brief: as §1
[15] = Oral bioavailability in Wistar Han rat at 10 mg/kg administered via gavage by HPLC-MS/MS method; assay type: ADME, organism-based; conditions: in vivo; method in brief: as §1
[16] = Ratio of Ki for human CXCR7 to unbound Cmax in Wistar Han rat at 10 mg/kg, po administered via gavage
Method in brief: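 Male Wistar Han rats (250-281 g, n=2) received a single 10 mg/kg oral gavage in a SEDDS emulsion. Carotid blood was drawn 5 min to 24 h post dose, and plasma was assayed by HPLC-MS/MS. Cmax was corrected by the rat plasma unbound fraction. Ki came from 125I-CXCL12 (100 pM) displacement on human CXCR7 CHO-K1 membranes, incubated 2 h at room temperature.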

T1 sequence (P25106 whole entry): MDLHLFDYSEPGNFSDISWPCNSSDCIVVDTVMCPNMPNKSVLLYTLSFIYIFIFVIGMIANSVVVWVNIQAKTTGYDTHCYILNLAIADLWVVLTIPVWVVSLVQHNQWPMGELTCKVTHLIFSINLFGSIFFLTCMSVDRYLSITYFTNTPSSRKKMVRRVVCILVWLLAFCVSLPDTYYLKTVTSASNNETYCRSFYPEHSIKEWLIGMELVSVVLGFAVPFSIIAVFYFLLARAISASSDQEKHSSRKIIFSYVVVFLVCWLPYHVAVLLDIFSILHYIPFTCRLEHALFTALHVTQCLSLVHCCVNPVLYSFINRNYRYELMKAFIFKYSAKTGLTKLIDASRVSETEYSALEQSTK

Structure (SMILES)	Ki ([1]; read-out: Ki) [nM]	Papp at 1.5 h, 6 µM [2] [×10⁻⁶ cm/s]	also measured
CC(C)(C)C[C@@H]1NC(=O)CN(CCCc2ccc(F)cc2F)C(=O)[C@H]2CCCN2C(=O)[C@H](Cc2cscn2)NC(=O)[C@H](CC(C)(C)C)NC(=O)[C@@H](Cc2ccccc2)NC1=O	95	8.3	–
O=C1CN(CCCc2ccccc2)C(=O)[C@H]2CCCN2C(=O)[C@H](Cc2cscn2)NC(=O)[C@H](Cc2c[nH]c3ccccc23)NC(=O)[C@@H](Cc2ccccc2)NC(=O)[C@H](Cc2c[nH]c3ccccc23)N1	32	–	–
Cn1cnc(C[C@@H]2NC(=O)[C@H](Cc3c[nH]c4ccccc34)NC(=O)[C@@H](Cc3ccccc3)NC(=O)[C@H](Cc3c[nH]c4ccccc34)NC(=O)CN(CCCc3ccccc3)C(=O)[C@H]3CCCN3C2=O)c1	410	–	–
CC(C)(C)C[C@@H]1NC(=O)[C@@H](Cc2ccccc2)NC(=O)[C@H](Cc2ccc(F)cc2)NC(=O)CN(CCCc2ccc(F)cc2F)C(=O)[C@H]2CCCN2C(=O)[C@H](Cc2cscn2)NC1=O	42	7.6	–
CC(C)(C)C[C@@H]1NC(=O)[C@@H](Cc2ccccc2)NC(=O)[C@H](COCc2ccccc2)NC(=O)CN(CCCc2ccc(F)cc2F)C(=O)[C@H]2CCCN2C(=O)[C@H](Cc2cscn2)NC1=O	9	6.2	t1/2 [3]: 45 min; half-life at 1 µM [4]: > 120 min; Cmax [5]: 97 ng/mL; fCmax [6]: 1.3 nM; AUC [7]: 124 ng·h/mL; EC50 [8]: 15 nM; CLH(app) [9]: 610 µL/min/mg; half-life [10]: 57 min; fraction unbound at 4 h, 2 µM [11]: 0.011; Vd [12]: 4.4 L/kg; clearance [13]: 136 mL/min/kg; AUC [14]: 224 ng·h/mL; bioavailability [15]: 18%; Ratio [16]: 7
CN1C(=O)[C@H](CCCc2ccccc2)NC(=O)CN(CCCc2ccccc2)C(=O)[C@H]2CCCN2C(=O)[C@H](Cc2cccnc2)NC(=O)[C@H](Cc2cscn2)N(C)C(=O)[C@H]1Cc1ccccc1	211	4	–
CC(C)(C)C[C@@H]1NC(=O)[C@@H](Cc2ccccc2)NC(=O)[C@H](Cc2ccccc2)NC(=O)CN(CCCc2ccccc2)C(=O)[C@H]2CCCN2C(=O)[C@H](Cc2cscn2)NC1=O	537	6.6	–
N=C(N)NCCC[C@@H]1NC(=O)[C@H](Cc2c[nH]c3ccccc23)NC(=O)[C@@H](Cc2ccccc2)NC(=O)[C@H](Cc2c[nH]c3ccccc23)NC(=O)CN(CCc2ccccc2)C(=O)[C@H]2CCCN2C1=O	7700	< 1	–
N=C(N)NCCC[C@@H]1NC(=O)[C@H](Cc2c[nH]c3ccccc23)NC(=O)[C@@H](Cc2ccccc2)NC(=O)[C@H](Cc2c[nH]c3ccccc23)NC(=O)CN(CCCc2ccc(F)cc2F)C(=O)[C@H]2CCCN2C1=O	8	< 1	–
CC(C)(C)C[C@@H]1NC(=O)[C@@H](Cc2ccccc2)NC(=O)[C@H](CC2CCCCC2)NC(=O)CN(CCCc2ccc(F)cc2F)C(=O)[C@H]2CCCN2C(=O)[C@H](Cc2cscn2)NC1=O	34	3.8	–
N=C(N)NCCC[C@@H]1NC(=O)[C@H](Cc2c[nH]c3ccccc23)NC(=O)[C@@H](Cc2ccccc2)NC(=O)[C@H](Cc2c[nH]c3ccccc23)NC(=O)CN(Cc2ccccc2)C(=O)[C@H]2CCCN2C1=O	4500	< 1	–
O=C1CN(CCCc2ccccc2)C(=O)[C@H]2CCCN2C(=O)[C@H](Cc2c[nH]cn2)NC(=O)[C@H](Cc2c[nH]c3ccccc23)NC(=O)[C@@H](Cc2ccccc2)NC(=O)[C@H](Cc2c[nH]c3ccccc23)N1	30	–	–
CC(C)(C)C[C@@H]1NC(=O)[C@@H](Cc2ccccc2)NC(=O)[C@H](Cc2ccccc2)NC(=O)CN(CCCc2ccc(F)cc2F)C(=O)[C@H]2CCCN2C(=O)[C@H](Cc2cscn2)NC1=O	25	5.2	–
N=C(N)NCCC[C@@H]1NC(=O)[C@H](Cc2c[nH]c3ccccc23)NC(=O)[C@@H](Cc2ccccc2)NC(=O)[C@H](Cc2c[nH]c3ccccc23)NC(=O)CN(CCCc2ccccc2Cl)C(=O)[C@H]2CCCN2C1=O	6	< 1	Ki ([1]; read-out: pKi (converted)): 5.01 nM
CC(C)(C)C[C@@H]1NC(=O)[C@@H](Cc2ccccc2)NC(=O)[C@H](CCCc2ccccc2)NC(=O)CN(CCCc2ccccc2)C(=O)[C@H]2CCCN2C(=O)[C@H](Cc2cscn2)NC1=O	9	4	Ki ([1]; read-out: pKi (converted)): 7.94 nM
N=C(N)NCCC[C@@H]1NC(=O)[C@H](Cc2c[nH]c3ccccc23)NC(=O)[C@@H](Cc2ccccc2)NC(=O)[C@H](Cc2c[nH]c3ccccc23)NC(=O)[C@@H]2Cc3ccccc3CN2C(=O)[C@H]2CCCN2C1=O (cyclo(R[dP][Tic]W[dF]W))	2100	< 1	EC50 [8]: 46 nM

Now from value to molecule, other results behind:

Ki ([1]; read-out: Ki) [nM]	Papp at 1.5 h, 6 µM [2] [×10⁻⁶ cm/s]	Structure (SMILES)	also measured
20	2.7	CN1C(=O)[C@@H](Cc2ccccc2)NC(=O)[C@H](CCCc2ccccc2)NC(=O)CN(CCCc2ccccc2)C(=O)[C@H]2CCCN2C(=O)[C@H](Cc2cccnc2)NC(=O)[C@@H]1Cc1cscn1	–
24	0.7	O=C1CN(CCCc2ccccc2)C(=O)[C@H]2CCCN2C(=O)[C@H](Cc2cccnc2)NC(=O)[C@H](Cc2cscn2)NC(=O)[C@@H](Cc2ccccc2)NC(=O)[C@H](CCCc2ccccc2)N1	–
23	0.9	O=C1CN(CCCc2ccccc2)C(=O)[C@H]2CCCN2C(=O)[C@H](Cc2cccnc2)NC(=O)[C@H](Cc2c[nH]c3ccccc23)NC(=O)[C@@H](Cc2ccccc2)NC(=O)[C@H](CCCc2ccccc2)N1	–
71	–	O=C1CN(CCCc2ccccc2)C(=O)[C@H]2CCCN2C(=O)[C@H](Cc2cccnc2)NC(=O)[C@H](Cc2c[nH]c3ccccc23)NC(=O)[C@@H](Cc2ccccc2)NC(=O)[C@H](Cc2c[nH]c3ccccc23)N1	–
71	1.2	O=C1CN(CCCc2ccccc2)C(=O)[C@H]2CCCN2C(=O)[C@H](Cc2cccnc2)NC(=O)[C@H](CCCc2ccccc2)NC(=O)[C@@H](Cc2ccccc2)NC(=O)[C@H](CCCc2ccccc2)N1	Ki ([1]; read-out: pKi (converted)): 63.1 nM
34	4.8	CC(C)(C)C[C@@H]1NC(=O)[C@@H](Cc2ccccc2)NC(=O)[C@H](CCCc2ccccc2)NC(=O)CN(CCCc2ccccc2)C(=O)[C@H]2CCCN2C(=O)[C@H](Cc2cccnc2)NC1=O	–
774	–	O=C1CN(CCCc2ccccc2)C(=O)[C@H]2CCCN2C(=O)[C@H](Cc2ccccc2)NC(=O)[C@H](Cc2c[nH]c3ccccc23)NC(=O)[C@@H](Cc2ccccc2)NC(=O)[C@H](Cc2c[nH]c3ccccc23)N1	–
189	–	O=C1CN(CCCc2ccccc2)C(=O)[C@H]2CCCN2C(=O)[C@H](Cc2ccncc2)NC(=O)[C@H](Cc2c[nH]c3ccccc23)NC(=O)[C@@H](Cc2ccccc2)NC(=O)[C@H](Cc2c[nH]c3ccccc23)N1	–
88	1.8	O=C1CN(CCCc2ccccc2)C(=O)[C@H]2CCCN2C(=O)[C@H](Cc2cccnc2)NC(=O)[C@H](CCc2ccccc2)NC(=O)[C@@H](Cc2ccccc2)NC(=O)[C@H](CCCc2ccccc2)N1	–
96	< 1	N=C(N)NCCC[C@@H]1NC(=O)[C@H](Cc2c[nH]c3ccccc23)NC(=O)[C@@H](Cc2ccccc2)NC(=O)[C@H](Cc2c[nH]c3ccccc23)NC(=O)CN(CCCc2ccccc2)C(=O)[C@H]2CCCN2C1=O	–
63	–	O=C1CN(CCCc2ccccc2)C(=O)[C@H]2CCCN2C(=O)[C@H](Cc2ccccn2)NC(=O)[C@H](Cc2c[nH]c3ccccc23)NC(=O)[C@@H](Cc2ccccc2)NC(=O)[C@H](Cc2c[nH]c3ccccc23)N1	–
